This is a sample that favours compounds with a hit; in the whole collection about 3.4% have one here.
rRNA inh HTS = inhibitors of bacterial rRNA selective over humanized ribosomes; GFP signal change (wild-type ribosome), % (test concentration not listed); AID 720706; hit rate 1.6% among 350,000; E. coli WT GFP vs humanized-ribosome RFP mutants, fluorescence, 24 h; hits give low values; DMSO median 0, no signal -100;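 active = significant combined selectivity score with lowered wild-type GFP, culture density cut under 30%, mutant RFP and density less affected; inactive = any of these conditions unmet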
ERAP1 inh = blocks human ERAP1 aminopeptidase activity; recombinant ERAP1, Leu-AMC fluorescence, 60 min; inhibition, % at 10.7 µM; hit rate 0.15% among 340,000; AID 652197;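 active = mean replicate inhibition of at least 30%, or all replicates individually reaching that 30% level; inactive = mean below 30% and not every replicate reaching it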;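 note: 0% = neutral control wells and 100% = L-leucinethiol positive control wells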
SIRT5 block = inhibitors of human sirtuin-5 desuccinylase | Q9NXA8 | Purified SirT5, succinyl-peptide AMC, trypsin-coupled fluorescence | inhibition, % at 15 µM | hit rate 1.1% among 330,000; in the data active = inhibition above about 15%
AF4-AF9 inh = blocks AF4 peptide binding to human AF9; P42568; AlphaScreen, biotin-AF4 peptide binding to FLAG-AF9; inhibition, % at 10 µM; hit rate 0.47% among 350,000;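 active = every replicate reaching a set inhibition limit, whatever the replicate mean, cut at about 25% in these data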;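 note: 0% = plate neutral control median and 100% = total signal loss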
Target sequence (P42568 whole entry, looked up): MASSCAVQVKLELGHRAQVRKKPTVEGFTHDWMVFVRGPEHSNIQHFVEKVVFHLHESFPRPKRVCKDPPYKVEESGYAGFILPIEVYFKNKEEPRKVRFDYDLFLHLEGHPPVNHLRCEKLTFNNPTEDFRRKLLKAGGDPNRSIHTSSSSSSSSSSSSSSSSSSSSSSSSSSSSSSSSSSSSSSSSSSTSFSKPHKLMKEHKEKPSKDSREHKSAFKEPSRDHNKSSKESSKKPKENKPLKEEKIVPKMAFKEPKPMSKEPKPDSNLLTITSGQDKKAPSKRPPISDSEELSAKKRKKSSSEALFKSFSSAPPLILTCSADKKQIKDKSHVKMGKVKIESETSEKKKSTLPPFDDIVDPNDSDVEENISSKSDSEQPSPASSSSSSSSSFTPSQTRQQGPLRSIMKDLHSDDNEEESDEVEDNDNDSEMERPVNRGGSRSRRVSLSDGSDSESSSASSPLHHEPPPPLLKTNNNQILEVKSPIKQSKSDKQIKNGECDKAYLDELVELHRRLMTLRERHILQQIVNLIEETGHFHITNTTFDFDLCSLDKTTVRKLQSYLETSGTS
E-selectin induc = E-selectin induction on HUVECs; P16581; HUVEC E-selectin immunofluorescence imaging; normalized: neutral wells 0, TNF-alpha wells 100; activation, % at 7.58 µM; hit rate 0.37% among 260,000;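 active = mean E-selectin-positive cell signal at least 10% of the positive control, reached in at least 60% of replicates, without over 20% cell loss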
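Test system – human umbilical vein endothelial cells (HUVEC), E-selectin induction · Input – 3,000 HUVEC seeded per well · Buffer or medium – EGM-2, gelatin · Compound dosing – single-point compound dose · Detection – immunofluorescence imaging · Measure – percent E-selectin-positive cells · Controls – TNF-alpha high, DMSO low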
S100A4 MyoIIA = blocks human S100A4 binding to myosin IIA peptide; P26447; S100A4/TAMRA-MyoIIA peptide fluorescence polarization; inhibition, % at 10.7 µM; hit rate 0.14% among 360,000; AID 652163;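 active = mean inhibition of at least 70% across replicates, with every replicate also reaching that level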
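assay system = human S100A4 monomer with TAMRA-labelled myosin IIA peptide | also added = labelled myosin peptide probe, 5 nM | incubation = 5 min between mix addition and reading | control set = DMSO and TFP controls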
Starred values were filed as active, the others as inactive.

`O=C(Cc1cccc(NC(=O)C2CCCN(C(=O)C3CCCCC3)C2)c1)Nc1cccc(C(=O)N2CCOCC2)c1` (centres undefined) gave rRNA inh HTS 7, ERAP1 inh 8, SIRT5 block 0, AF4-AF9 inh -2, E-selectin induc 1 and S100A4 MyoIIA -8.
For O=C1/C(=C/c2ccc([N+](=O)[O-])cc2)Oc2cc(O)ccc21 the results were rRNA inh HTS -37, ERAP1 inh 2, SIRT5 block 16*, AF4-AF9 inh -12, E-selectin induc 0 and S100A4 MyoIIA -11.
`CO[C@@H]1CN(C)C(=O)c2ccc(NC(C)=O)cc2OC[C@@H](C)N(Cc2ccncc2)C[C@@H]1C` gave rRNA inh HTS -1.
CN(C)CC(=O)N1[C@@H](CO)[C@H](c2ccccc2)C12CN(C(=O)C1CCCC1)C2 was read as rRNA inh HTS 2.
Screening O=C(C[C@@H]1C=C[C@H](NS(=O)(=O)c2ccc(F)cc2)[C@@H](CO)O1)NCc1ccncn1 returned rRNA inh HTS 1, ERAP1 inh 1, SIRT5 block 0, AF4-AF9 inh -1, E-selectin induc 0 and S100A4 MyoIIA -1.
Screening COc1cccc2c1C(=O)c1c(O)c3c(c(O)c1C2=O)C[C@@](O)(C(=O)CO)C[C@@H]3OC1CC(N)C(O)C(C)O1 (some centres undefined) returned rRNA inh HTS 8, ERAP1 inh 6, AF4-AF9 inh 8, E-selectin induc inconclusive and S100A4 MyoIIA 187*.
For COc1ccc(NC(=O)Nc2ccc3c(c2)CC(=O)N([C@H](C)CO)C[C@H](C)[C@@H](CN(C)Cc2ccncc2)O3)cc1 the results were rRNA inh HTS 0, ERAP1 inh 0, SIRT5 block -5, AF4-AF9 inh 5 and S100A4 MyoIIA 15.
`CCCCCc1cc(=O)oc2c(C(CCN3CCCCC3)c3ccc4c(c3)OCO4)c(OC)cc(OC)c12` (centres undefined) gave rRNA inh HTS -56, ERAP1 inh 0, AF4-AF9 inh 27* and S100A4 MyoIIA -5.
For C[C@@H]1CN([C@H](C)CO)C(=O)Cc2cc(NC(=O)Cc3cn(C)c4ccccc34)ccc2O[C@@H]1CN(C)C the results were rRNA inh HTS 5, ERAP1 inh 0, SIRT5 block 26*, AF4-AF9 inh 2, E-selectin induc 0 and S100A4 MyoIIA 14.
`CC(=O)N1[C@H](CO)[C@@H](c2ccccc2)[C@H]1CN(C(=O)c1ccccc1)C(C)C` gave rRNA inh HTS 0 and E-selectin induc 1.
COc1cccc(C2c3c(oc4ccccc4c3=O)C(=O)N2CCCN2CCOCC2)c1OC (centres undefined) was read as rRNA inh HTS 4, SIRT5 block -1, AF4-AF9 inh -2, E-selectin induc 46* and S100A4 MyoIIA 6.
For Cc1nnc(N/N=C/c2cc(C)n(-c3ccc(F)cc3)c2C)n1N the results were rRNA inh HTS -16, ERAP1 inh -5, SIRT5 block -3, AF4-AF9 inh 54* and S100A4 MyoIIA -2.
For COc1ccc(CN(C)C(=O)c2ccc(Oc3ccccc3)cc2)cc1F the results were rRNA inh HTS -13, ERAP1 inh 5, SIRT5 block -7, AF4-AF9 inh 0, E-selectin induc 0 and S100A4 MyoIIA -3.
COc1cc2ccccc2cc1C(=O)N(CCN(C)C)c1nc2c(OC)ccc(OC)c2s1 was read as rRNA inh HTS -4, ERAP1 inh -6, SIRT5 block 7, AF4-AF9 inh 50*, E-selectin induc 0 and S100A4 MyoIIA 6.
For Cc1ccccc1NS(=O)(=O)c1ccc(C(=O)NCC2CCCO2)cc1 (centres undefined) the results were rRNA inh HTS 11, ERAP1 inh 2, SIRT5 block 19*, AF4-AF9 inh inconclusive, E-selectin induc 1 and S100A4 MyoIIA 0.
Screening O=C(CN(Cc1ccccc1)C(=O)CCC(=O)Nc1nccs1)NCc1ccccc1 returned rRNA inh HTS 3, ERAP1 inh -2, SIRT5 block -2, AF4-AF9 inh 43*, E-selectin induc 0 and S100A4 MyoIIA 0.
`COc1ccc(S(=O)(=O)N(C)C[C@H]2Oc3ccc(NC(=O)CCCN(C)C)cc3C(=O)N([C@@H](C)CO)C[C@H]2C)cc1` gave rRNA inh HTS -2, ERAP1 inh 1, SIRT5 block -1, AF4-AF9 inh -1, E-selectin induc 97* and S100A4 MyoIIA 13.

High-throughput results (PubChem BioAssay)
